The target of assay [1] is Human immunodeficiency virus type 1 reverse transcriptase (Human immunodeficiency virus 1, UniProt Q72547). Put plainly: Inhibition of wild type HIV-1 NL4-3 reverse transcriptase using random mRNA as template and GADPH as primer measured at 42 degreeC for 5 mins, 95 degreeC for 10sec and 60 degreeC for 60 sec by qRT-PCR analysis. On the technique in general: In qPCR the cycle at which signal appears reflects the starting amount.

The target of assay [2] is Human immunodeficiency virus type 1 protease (Human immunodeficiency virus 1, UniProt Q72874). Kind of assay: Inhibition of wild type HIV1 protease expressed in Escherichia coli using Arg-Glu (EDANS)-Ser-Gln-Asn-Tyr-Pro-Ile-Val-Gln-Lys(DABCYL)-Arg as substrate preincubated for 20 to 30 mins followed by substrate addition and measured for 10 mins by FRET assay. In short, it runs like this: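 Recombinant HIV-1 PR was expressed in E. coli and purified. It was mixed with inhibitor (DMSO stock) for 20–30 min at room temperature before addition of the EDANS/DABCYL-labelled peptide. Buffer: 0.1 M sodium acetate, 1 M NaCl, 1 mM EDTA, 1 mM DTT, 2% DMSO, 1 mg/mL BSA, pH 4.7. Triplicate; mean of three independent experiments.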

In general, IC50 refers to the concentration needed to halve the response being measured. Low values mean higher potency, high ones lower potency. With `COc1ccc(S(=O)(=O)N(CC(C)C)C[C@@H](O)[C@H](Cc2ccccc2)NC(=O)/C=C/c2ccc(O)c(OC)c2)cc1`, the IC50 is 146 nM in assay [1] and 2.93 nM in assay [2].

`COc1cc(CCC(=O)N[C@@H](Cc2ccccc2)[C@H](O)CN(CC(C)C)S(=O)(=O)c2ccc(N)cc2)ccc1O`: the IC50 in assay [1] is 31.5 nM; in assay [2] it was 0.58 nM.

For the compound `COc1cc(CCC(=O)N[C@@H](Cc2ccccc2)[C@H](O)CN(CC(C)C)S(=O)(=O)c2ccc(N)cc2)c(OC)cc1O`, the figures for the IC50 in assay [1] and in assay [2] were 113 nM and 68.9 nM, respectively.

Consider `COc1ccc(S(=O)(=O)N(C[C@@H](O)[C@H](Cc2ccccc2)NC(=O)/C=C/c2ccc(O)c(OC)c2)C2CC2)cc1`, for which the IC50 in assay [1] came to 43.5 nM; in assay [2], 97.6 nM.

Consider `COc1cc(/C=C/C(=O)N[C@@H](Cc2ccccc2)[C@H](O)CN(CC(C)C)S(=O)(=O)c2ccc(SC)cc2)ccc1O`, for which the IC50 was found to be 99.5 nM in assay [1] and 15.8 nM in assay [2].

Turning to `COc1ccc(S(=O)(=O)N(CC(C)C)C[C@@H](O)[C@H](Cc2ccccc2)NC(=O)/C=C/c2ccc(O)c(O)c2)cn1`, the IC50 was determined as 35.5 nM in assay [1] and 2.86 nM in assay [2].

`COc1cc(/C=C/C(=O)N[C@@H](Cc2ccccc2)[C@H](O)CN(CC(C)C)S(=O)(=O)c2ccc(N)cc2)ccc1O`: the IC50 in assay [1] was 43.5 nM; in assay [2], 3.09 nM.

Regarding `CC(C)CN(C[C@@H](O)[C@H](Cc1ccccc1)NC(=O)/C=C/c1ccc(O)c(O)c1)S(=O)(=O)c1ccc(N)cc1`, the IC50 in assay [1] is 7.5 nM; in assay [2] it was 0.2 nM.

For the compound `COc1ccc(S(=O)(=O)N(CC(C)C)C[C@@H](O)[C@H](Cc2ccccc2)NC(=O)/C=C/c2cc(OC)c(O)c(OC)c2)cn1`, the IC50 amounted to 11.5 nM in assay [1] and 69.5 nM in assay [2].

Regarding `COc1ccc(S(=O)(=O)N(CC(C)C)C[C@@H](O)[C@H](Cc2ccccc2)NC(=O)CCc2ccc(O)c(OC)c2)cn1`, the results for the IC50 in assay [1] and in assay [2] were 241 nM and 0.16 nM, respectively.

As to `COc1ccc(S(=O)(=O)N(C[C@@H](O)[C@H](Cc2ccccc2)NC(=O)CCc2ccc(O)c(O)c2)C2CC2)cc1`, the values for the IC50 in assay [1] and in assay [2] were 45.5 nM and 4.04 nM, respectively.

Turning to `COc1ccc(S(=O)(=O)N(C[C@@H](O)[C@H](Cc2ccccc2)NC(=O)/C=C/c2ccc(O)c(OC)c2)C(C)C)cc1`, the concentration for half-maximal inhibition (IC50) in assay [1] came out at 87.5 nM; in assay [2], 98.8 nM.

Take `COc1ccc(S(=O)(=O)N(C[C@@H](O)[C@H](Cc2ccccc2)NC(=O)CCc2ccc(O)c(O)c2)C(C)C)cc1`: the IC50 was 20.5 nM in assay [1] and 1.47 nM in assay [2].

Regarding `COc1ccc(S(=O)(=O)N(C[C@@H](O)[C@H](Cc2ccccc2)NC(=O)/C=C/c2cc(OC)c(O)c(OC)c2)C(C)C)cc1`, the figures for the half-maximal inhibitory concentration (IC50) in assay [1] and in assay [2] were 199 nM and 527 nM, respectively.

On to `COc1ccc(S(=O)(=O)N(C[C@@H](O)[C@H](Cc2ccccc2)NC(=O)/C=C/c2ccc(O)c(O)c2)C(C)C)cc1`, for which the IC50 was 53.5 nM in assay [1] and 54 nM in assay [2].

For `CCCN(C[C@@H](O)[C@H](Cc1ccccc1)NC(=O)CCc1ccc(O)c(O)c1)S(=O)(=O)c1ccc(OC)cc1`, the values for the IC50 in assay [1] and in assay [2] were 7.5 nM and 0.54 nM, respectively.

As for `COc1cc(CCC(=O)N[C@@H](Cc2ccccc2)[C@H](O)CN(CC(C)C)S(=O)(=O)c2ccc(SC)cc2)c(OC)cc1O`, the IC50 stood at 60.7 nM in assay [1] and 89.8 nM in assay [2].

Take `COc1ccc(S(=O)(=O)N(CC(C)C)C[C@@H](O)[C@H](Cc2ccccc2)NC(=O)CCc2cc(OC)c(O)cc2OC)cc1`: the results for the IC50 in assay [1] and in assay [2] were 73 nM and 104 nM, respectively.

Consider `COc1cc(CCC(=O)N[C@@H](Cc2ccccc2)[C@H](O)CN(CC(C)C)S(=O)(=O)c2ccc(SC)cc2)ccc1O`, for which the IC50 in assay [1] came to 3.5 nM; in assay [2], 7.73 nM.

Turning to `COc1cc(/C=C/C(=O)N[C@@H](Cc2ccccc2)[C@H](O)CN(CC(C)C)S(=O)(=O)c2ccc(SC)cc2)cc(OC)c1O`, the IC50 in assay [1] amounted to 51.5 nM; in assay [2], 65.1 nM.

For the compound `COc1ccc(S(=O)(=O)N(C[C@@H](O)[C@H](Cc2ccccc2)NC(=O)CCc2ccc(O)c(OC)c2)C2CC2)cc1`, the IC50 in assay [1] worked out at 285 nM; in assay [2], 32.5 nM.

In the case of `COc1ccc(S(=O)(=O)N(CC(C)C)C[C@@H](O)[C@H](Cc2ccccc2)NC(=O)CCc2ccc(O)c(O)c2)cn1`, the results for the IC50 in assay [1] and in assay [2] were 2.5 nM and 0.081 nM, respectively.

On to `CSc1ccc(S(=O)(=O)N(CC(C)C)C[C@@H](O)[C@H](Cc2ccccc2)NC(=O)/C=C/c2ccc(O)c(O)c2)cc1`, for which the IC50 in assay [1] was determined as 21.5 nM; in assay [2] it was 16.2 nM.

Turning to `COc1ccc(S(=O)(=O)N(CC(C)C)C[C@@H](O)[C@H](Cc2ccccc2)NC(=O)/C=C/c2cc(OC)c(O)c(OC)c2)cc1`, the IC50 in assay [1] amounted to 125 nM; in assay [2], 13.1 nM.

Turning to `COc1ccc(S(=O)(=O)N(CC(C)C)C[C@@H](O)[C@H](Cc2ccccc2)NC(=O)/C=C/c2ccc(O)c(O)c2)cc1`, the IC50 in assay [1] came to 40.8 nM; in assay [2] it was 0.16 nM.

`CCCN(C[C@@H](O)[C@H](Cc1ccccc1)NC(=O)CCc1ccc(O)c(OC)c1)S(=O)(=O)c1ccc(OC)cc1`: the IC50 stood at 234 nM in assay [1] and 1.7 nM in assay [2].

For `COc1ccc(S(=O)(=O)N(C[C@@H](O)[C@H](Cc2ccccc2)NC(=O)CCc2ccc(O)c(OC)c2)C(C)C)cc1`, the IC50 in assay [1] stood at 40.5 nM; in assay [2], 9.56 nM.

`COc1ccc(S(=O)(=O)N(CC(C)C)C[C@@H](O)[C@H](Cc2ccccc2)NC(=O)CCc2cc(OC)c(O)cc2OC)cn1`: the IC50 worked out at 2.97 nM in assay [1] and 42.2 nM in assay [2].

As to `COc1ccc(S(=O)(=O)N(C[C@@H](O)[C@H](Cc2ccccc2)NC(=O)/C=C/c2ccc(O)c(O)c2)C2CC2)cc1`, the 50% inhibitory concentration (IC50) in assay [1] amounted to 31.5 nM; in assay [2], 19.5 nM.

`COc1ccc(S(=O)(=O)N(CC(C)C)C[C@@H](O)[C@H](Cc2ccccc2)NC(=O)/C=C/c2ccc(O)c(OC)c2)cn1`: the half-inhibitory concentration (IC50) came to 124 nM in assay [1] and 2.42 nM in assay [2].

As to `CC(C)CN(C[C@@H](O)[C@H](Cc1ccccc1)NC(=O)CCc1ccc(O)c(O)c1)S(=O)(=O)c1ccc(N)cc1`, the IC50 was determined as 9.5 nM in assay [1] and 0.56 nM in assay [2].

Consider `COc1ccc(S(=O)(=O)N(C[C@@H](O)[C@H](Cc2ccccc2)NC(=O)/C=C/c2cc(OC)c(O)c(OC)c2)C2CC2)cc1`, for which the IC50 in assay [1] stood at 33.5 nM; in assay [2] it was 294 nM.

Consider `CCCN(C[C@@H](O)[C@H](Cc1ccccc1)NC(=O)/C=C/c1cc(OC)c(O)c(OC)c1)S(=O)(=O)c1ccc(OC)cc1`, for which the IC50 came out at 90.5 nM in assay [1] and 36.7 nM in assay [2].

As for `COc1ccc(S(=O)(=O)N(CC(C)C)C[C@@H](O)[C@H](Cc2ccccc2)NC(=O)CCc2ccc(O)c(OC)c2)cc1`, the values for the IC50 in assay [1] and in assay [2] were 206 nM and 1.1 nM, respectively.

Regarding `CCCN(C[C@@H](O)[C@H](Cc1ccccc1)NC(=O)/C=C/c1ccc(O)c(OC)c1)S(=O)(=O)c1ccc(OC)cc1`, the values for the IC50 in assay [1] and in assay [2] were 106 nM and 24.1 nM, respectively.

As to `COc1ccc(S(=O)(=O)N(CC(C)C)C[C@@H](O)[C@H](Cc2ccccc2)NC(=O)CCc2ccc(O)c(O)c2)cc1`, the IC50 amounted to 3.5 nM in assay [1] and 0.39 nM in assay [2].

As for `CCCN(C[C@@H](O)[C@H](Cc1ccccc1)NC(=O)/C=C/c1ccc(O)c(O)c1)S(=O)(=O)c1ccc(OC)cc1`, the IC50 in assay [1] worked out at 53.5 nM; in assay [2], 2.55 nM.

These data come from ChEMBL document CHEMBL4825676, “Design and biological evaluation of cinnamic and phenylpropionic amide derivatives as novel dual inhibitors of HIV-1 protease and reverse transcriptase” (Eur J Med Chem, 2021).
